Laboratory results from the RNAGym collection of RNA variant scans (doi:10.1126/science.aae0568).
Variants at the floor of the assay were thinned out.

B1: tRNA (parent)
chain: GUUCCGUUGGCGUAAUGGUAACGCGUCUCCCUCCUAAGGAGAAGACUGCGGGUUCGAGUCCCGUACGGAACG

Variants of: B1
Assay: yeast fitness relative to wild type (ratio to wild type); higher = fitter; tRNA-Arg(CCU), competitive growth, 37 C, YPD
How it was run: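 For this measurement, the tRNA-Arg(CCU) gene was varied by chemical synthesis at a 3% per-site mutation rate across 69 sites, and each variant was placed at the native genomic locus in Saccharomyces cerevisiae. The pooled strains went through a 24-hour competition in YPD at 37°C in six parallel replicates, with amplicons from start and end populations read by 100-nucleotide paired-end sequencing. Darwinian fitness relative to wild type followed from the change in each genotype's frequency. Genotypes needed ≥ 100 starting reads, and estimates < 0.5 were set to 0.5.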

Variant	yeast fitness
A14C G18A G44A C66G	0.56
A14C C31U G50A C55G C62A	≤ 0.5
A14C C34A A37G C62U	≤ 0.5
U13G C24A A45G C55G	0.622
A14C A20U C27G U59C C61A	≤ 0.5
A14C C31U A40G	≤ 0.5
A14C C27G C46G A57C A70C	≤ 0.5
A14C G18A C22G A57U	≤ 0.5
A14C C29U C46A	≤ 0.5
A14C C22A G67C	≤ 0.5
A14C C30A A36G C62U G63A	≤ 0.5
A14C C33A A37U C62G	≤ 0.5
A14C C66A	0.722
A14C C66G	0.558
A14C C66U	0.657
U13G C46U	0.895
U13G C22U A70U	0.751
U13G C22U A70C	0.748
A14C C27G U35C C46G A65G	≤ 0.5
A14C A20C C30A C34G C66A	≤ 0.5
U13G A21U C22A G25A G52U	≤ 0.5
U13G G23C A43C	0.584
A14C C62U A69C	≤ 0.5
U13G A37C A70G	0.539

Variant	yeast fitness
U13G C31U U35A G51A A69U A70G	≤ 0.5
A14C A20U C30A C31A G52A G68U	0.551
A14C A20G C30U	≤ 0.5
A14C C60A	0.589
U13G G25A	0.973
A14C A21C G39A C49G	≤ 0.5
A14C C22U U64C A70G	≤ 0.5
U13G U28A C55G C66A	0.63
U13G G39C C46U	0.535
A14C C30U G50C C66U	≤ 0.5
U13G C27A U28A C33U	≤ 0.5
A14C C27G A70U	0.54
A14C A42U	0.524
A14C A42G	0.595
A14C C27A C31A G63A	≤ 0.5
A14C C27U A43C	≤ 0.5
A14C C27U A43U	≤ 0.5
U13G A20U C22U C24A A45G C55U	≤ 0.5
U13G C49A G52C	≤ 0.5
U13G C27G	0.537
A14C A45U G48A A69U	≤ 0.5
A14C A15U U64G C66A	≤ 0.5
U13G C22U C31A A70U	≤ 0.5
U13G U32A C60A G63A	≤ 0.5

Variant	yeast fitness
A14C A20U C31U G38C	≤ 0.5
A14C C22U G41A C61U C66U	≤ 0.5
A14C C49G A69C	≤ 0.5
A14C A40C	0.6
U13G C62U	0.92
U13G C62G	0.726
A14C C27G A40U A70U	≤ 0.5
U13G G18A G39C A69U	≤ 0.5
U13G C29U C31U U35A A57C	≤ 0.5
A14C C62A	0.65
A14C C27G C30G G38C	≤ 0.5
A14C C24U A40U G44A A70G	≤ 0.5
A14C A45G G68C	≤ 0.5
U13G U35C G38A A42U G58C	≤ 0.5
A14C C46A U47G	≤ 0.5
U13G A20U U59A	≤ 0.5
A14C A20C C34U G44C G50C C62U	≤ 0.5
U13G C22U G44A	0.641
A14C A21U A40G A65C	0.621
A14C A20C C33G A65G	≤ 0.5
A14C C61U A70C	≤ 0.5
A14C A20U G25C A43C	≤ 0.5
U13G G58C C62U A70U	≤ 0.5
A14C A21G G25A C33U C61A A69U	≤ 0.5

Variant	yeast fitness
U13G U28A U53C C55G C66A	≤ 0.5
A14C A45C G50A	≤ 0.5
U13G G67C	0.777
A14C A15C C27U C29A C34G G50C	0.597
A14C A21U C22U A37G G44A A45C C46A C55U U59G	0.608
U13G C27A G52C C55A C62G	0.601
U13G C29U C33U G67A	≤ 0.5
U13G C29U G68C	≤ 0.5
A14C A40U G56C G67U	≤ 0.5
U13G G48A A65U	0.654
A14C A42G G48A	≤ 0.5
U13G C29U	0.769
U13G C29A	0.571
U13C U64C	1.04
A14C C29G C30A C62A A69C	≤ 0.5
A14C A57U C62U G67A	0.508
A14C C34A G38C	≤ 0.5
U13G A20U U59A C66U	≤ 0.5
U13G A14C A40C A42U	≤ 0.5
U13G A36G	0.913
U13G A36C	0.52
U13G G44C	0.774
A14C G17U C22U C34U	≤ 0.5
U13G C22U C31A C62U A65C	≤ 0.5

Variant	yeast fitness
U13G U35G A40G C66U	0.526
A14C C24U U35C	≤ 0.5
A14C C30G C46U G48A U54G	≤ 0.5
A14C C49G U54C G63A	≤ 0.5
U13G U19G	1.05
U13G C66U	0.818
A14C C49G G63A	0.593
A14C C49G G63C	0.592
A14C C29U G52A C55G	≤ 0.5
A14C C24A G52A U53A	≤ 0.5
A14C A37G C49G	≤ 0.5
U13G C49G G50C C60G C62A	≤ 0.5
U13G C33G	0.51
U13G C33U	0.671
U13G A20U	1.03
A14C C31U A40U A57G	0.53
A14C C30A A40U	≤ 0.5
A14C G18A C31G C33U A37C A65U	≤ 0.5
U13G C24A A45G	≤ 0.5
A14C A15U G18C	0.67
A14C C34U A37G A69C	≤ 0.5
A14C C27A A37G G51C	0.615
A14C C66G G68C	≤ 0.5
A14C A21C C24U A36U A43U A65C C66U	≤ 0.5

Variant	yeast fitness
A14C C27G C61U A70G	0.538
A14C A15G G44C C60A	≤ 0.5
U13G A45U	0.964
A14C A15G A42G A70U	0.569
A14C C31G A37U G39C A42C	≤ 0.5
U13C U47C C62G	≤ 0.5
A14C C29A G48A G50A	≤ 0.5
A14C A40C G41C C49U C55A A70U	≤ 0.5
U13G U16C G39C A65G	≤ 0.5
A14C C31U G58A C62U	0.609
U13G U28C G38C	≤ 0.5
A14C C61A	0.604
A14C C61U	0.626
A14C A20G C27U C62U	≤ 0.5
A14C C30U G68C	≤ 0.5
A14C C24U A45U G51C	≤ 0.5
A14C A43G U64A	≤ 0.5
A14C A15C A21U A57G A65G	≤ 0.5
A14C G17U C27U	0.647
A14C A21G C29A C34U A69U	0.638
A14C C27A U54A A69G	0.647
A14C C34U G39C A70U	≤ 0.5
U13G G39C A69U	0.625
A14C C55A G58A	0.55

Variant	yeast fitness
A14C A20U C60G	0.571
A14C A20U A69U	0.532
A14C A20U A69C	≤ 0.5
A14C C60U C62U U64A	≤ 0.5
A14C A36U	0.591
A14C A36C	0.564
A14C A36G	0.644
A14C A21C C24U A36U A43U G56A G58C C66A	≤ 0.5
A14C A36U G68A	≤ 0.5
A14C C31U A70G	0.612
A14C A21U A42C G58C U64A A69C	≤ 0.5
A14C C27G U28G	≤ 0.5
A14C A20U C31U	≤ 0.5
A14C A20U C31A	≤ 0.5
U13G A21U	1.09
A14C C55U C61G C62G	0.571
A14C A21G C22U U47A G56A	0.622
U13G A20C C55U A69U	0.565
A14C A45C	0.702
A14C A45U	0.717
A14C G17A G48C C55U G63U	≤ 0.5
A14C C24G U26A A36G A40U A43U	≤ 0.5
U13G U19A C27U C29U	≤ 0.5
